The source made the active and inactive calls. The rule behind the calls is not given here.
Tests used:
MDA-MB-231 [1] = test: Antiproliferative activity against human MDA-MB-231 cells assessed as reduction in cell viability at IC50 concentration incubated for 72 hrs in presence of 3-MA by crystal violet staining based assay; format: functional
MDA-MB-231 [2] = test: Antiproliferative activity against human MDA-MB-231 cells assessed as reduction in cell viability by measuring total mitochondrial respiration incubated for 72 hrs by MTT assay; format: functional, cell-based; conditions: MDA-MB-231, 72 h
Procedure, shortened: (§1)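 Adherent tumour lines grown in HEPES-buffered RPMI-1640 with 10% heat-inactivated FCS, 2 mM L-glutamine, 0.01% sodium pyruvate, penicillin/streptomycin, 37 °C, 5% CO2. Seeding per well: MCF-7 7 × 10³, MDA-MB-231 4 × 10³, MDA-MB-361 6 × 10³, U251 2 × 10³. Cells seeded overnight, then exposed to a dose range for 72 h from 20 mM DMSO stocks diluted in medium. Washed, fixed, read by MTT or CV. IC50 given as mean ± SD of at least three independent experiments.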

MDA-MB-231 [3] = test: Induction of apoptosis in human MDA-MB-231 cells assessed as increase in cell nuclei incubated for 72 hrs by propidium iodide staining based fluorescence microscopy analysis; format: functional
MDA-MB-231 [4] = test: Antiproliferative activity against human MDA-MB-231 cells assessed as reduction in cell viability at IC50 concentration incubated for 72 hrs in presence of chloroquine by crystal violet staining based assay; format: functional
MDA-MB-231 [5] = test: Induction of apoptosis in human MDA-MB-231 cells assessed as late apoptotic cells at IC50 concentration incubated for 72 hrs by Annexin V/propidium iodide staining based flow cytometry analysis (reference value: 3.19 %); format: functional
MDA-MB-231 [6] = test: Induction of apoptosis in human MDA-MB-231 cells assessed as abnormal cell shape incubated for 72 hrs by propidium iodide staining based fluorescence microscopy analysis; format: functional
MDA-MB-231 [7] = test: Induction of apoptosis in human MDA-MB-231 cells assessed as viable cells at IC50 concentration incubated for 72 hrs by Annexin V/propidium iodide staining based flow cytometry analysis (reference value: 95.0 %); format: functional
MDA-MB-231 [8] = test: Induction of autophagy in human MDA-MB-231 cells at IC50 concentration incubated for 72 hrs by acridine orange staining based flow cytometry analysis; format: functional, cell-based
MDA-MB-231 [9] = test: Induction of RNS production in human MDA-MB-231 cells assessed as oxidative burst incubated for 72 hrs by DHR staining based flow cytometry analysis; format: functional, cell-based
Procedure, shortened: (§2)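 MDA-MB-231 cells were treated for 72 h, then pre-stained with 1 µM dihydrorhodamine 123 for 20 min at 37 °C. After PBS washing and trypsinisation, ROS/RNS were read by flow cytometry.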

[10] = Cytotoxicity against mouse Peritoneal exudate cell assessed as reduction in cell viability by measuring total mitochondrial respiration incubated for 72 hrs by MTT assay; format: toxicity, cell-based; conditions: peritoneal exudate cells
Procedure, shortened: (§3)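 Mouse peritoneal exudate cells were exposed to a dose range for 72 h, and viability was read by MTT (mitochondrial respiration) or CV (adherent cells). Compounds came from 20 mM DMSO stocks diluted in medium. IC50 given as mean ± SD.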

U-251 [11] = test: Antiproliferative activity against human U-251 cells assessed as reduction in cell viability by measuring number of adherent cells incubated for 72 hrs by crystal violet staining based assay; format: functional; conditions: U-251, 72 h; procedure, shortened: as §1
MDA-MB-231 [12] = test: Induction of autophagy in human MDA-MB-231 cells assessed as increase in granularity of the cellular cytoplasm at IC50 concentration incubated for 72 hrs by flow cytometric analysis
MCF7 [13] = test: Antiproliferative activity against human MCF7 cells assessed as reduction in cell viability by measuring total mitochondrial respiration incubated for 72 hrs by MTT assay; format: functional, cell-based; conditions: MCF7, 72 h; procedure, shortened: as §1
MCF7 [14] = test: Antiproliferative activity against human MCF7 cells assessed as reduction in cell viability by measuring number of adherent cells incubated for 72 hrs by crystal violet staining based assay; format: functional; conditions: MCF7, 72 h; procedure, shortened: as §1
U-251 [15] = test: Antiproliferative activity against human U-251 cells assessed as reduction in cell viability by measuring total mitochondrial respiration incubated for 72 hrs by MTT assay; format: functional, cell-based; conditions: U-251, 72 h; procedure, shortened: as §1
MDA-MB-231 [16] = test: Induction of apoptosis in human MDA-MB-231 cells assessed as abnormal cell size incubated for 72 hrs by propidium iodide staining based fluorescence microscopy analysis; format: functional
MDA-MB-231 [17] = test: Induction of apoptosis in human MDA-MB-231 cells assessed as early apoptotic cells at IC50 concentration incubated for 72 hrs by Annexin V/propidium iodide staining based flow cytometry analysis (reference value: 0.72 %); format: functional
MDA-MB-231 [18] = test: Antiproliferative activity against human MDA-MB-231 cells assessed as reduction in cell viability by measuring number of adherent cells incubated for 72 hrs by crystal violet staining based assay; format: functional; conditions: MDA-MB-231, 72 h; procedure, shortened: as §1
MDA-MB-231 [19] = test: Induction of apoptosis in human MDA-MB-231 cells assessed as necrotic cells at IC50 concentration incubated for 72 hrs by Annexin V/propidium iodide staining based flow cytometry analysis (reference value: 1.11 %); format: functional
MDA-MB-231 [20] = test: Induction of apoptosis in human MDA-MB-231 cells assessed as chromatin condensation incubated for 72 hrs by propidium iodide staining based fluorescence microscopy analysis; format: functional, cell-based
MDA-MB-231 [21] = test: Induction of ROS production in human MDA-MB-231 cells assessed as oxidative burst incubated for 72 hrs by DHR staining based flow cytometry analysis; format: functional, cell-based; procedure, shortened: as §2
MDA-MB-361 [22] = test: Antiproliferative activity against human MDA-MB-361 cells assessed as reduction in cell viability by measuring total mitochondrial respiration incubated for 72 hrs by MTT assay; format: functional, cell-based; conditions: MDA-MB-361, 72 h; procedure, shortened: as §1
MDA-MB-361 [23] = test: Antiproliferative activity against human MDA-MB-361 cells assessed as reduction in cell viability by measuring number of adherent cells incubated for 72 hrs by crystal violet staining based assay; format: functional; conditions: MDA-MB-361, 72 h; procedure, shortened: as §1
MDA-MB-231 [24] = test: Induction of apoptosis in human MDA-MB-231 cells assessed as caspase activation incubated for 72 hrs by Apostat staining based flow cytometry analysis; format: functional, cell-based
[25] = Cytotoxicity against mouse Peritoneal exudate cell assessed as reduction in cell viability by measuring number of adherent cells incubated for 72 hrs by crystal violet staining based assay; format: toxicity; procedure, shortened: as §3
[26] = (§4) Selectivity index, ratio of IC50 for cytotoxicity against mouse Peritoneal exudate cell assessed as reduction in cell viability by measuring number of adherent cells to IC50 for antiproliferative activity against human MDA-MB-231 cells assessed as reduction in cell viability by measuring number of adherent cells; format: toxicity, cell-based; conditions: mouse peritoneal exudate cells versus human MDA-MB-231 cells, read-out: Ratio IC50
Procedure, shortened: (§5)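 Selectivity index is the IC50 in normal mouse peritoneal exudate cells divided by the IC50 in MDA-MB-231. Both IC50s come from 72 h dose-range treatment, read by the same assay: CV (adherent cells) or MTT (mitochondrial respiration).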

[27] = as §4, with “total mitochondrial respiration” for “number of adherent cells”; format: toxicity, cell-based; conditions: mouse peritoneal exudate cells versus human MDA-MB-231 cells, read-out: Ratio IC50; procedure, shortened: as §5

| SMILES | Activity (MDA-MB-231 [1]) | IC50 (MDA-MB-231 [2]) [µM] | Activity (MDA-MB-231 [3]) | Activity (MDA-MB-231 [4]) | Activity (MDA-MB-231 [5]) [%] | Activity (MDA-MB-231 [6]) | Activity (MDA-MB-231 [7]) [%] | Activity (MDA-MB-231 [8]) | Activity (MDA-MB-231 [9]) | IC50 at 72 h [10] [µM] | IC50 (U-251 [11]) [µM] | Activity (MDA-MB-231 [12]) | IC50 (MCF7 [13]) [µM] | IC50 (MCF7 [14]) [µM] | IC50 (U-251 [15]) [µM] | Activity (MDA-MB-231 [16]) | Activity (MDA-MB-231 [17]) [%] | IC50 (MDA-MB-231 [18]) [µM] | Activity (MDA-MB-231 [19]) [%] | Activity (MDA-MB-231 [20]) | further results |
| --- | --- | --- | --- | --- | --- | --- | --- | --- | --- | --- | --- | --- | --- | --- | --- | --- | --- | --- | --- | --- | --- |
| O=C(c1ccc(OCCN2CCCCC2)cc1)c1c(-c2ccc(O)cc2)sc2cc(O)ccc12 [RALOXIFENE] | Active | 19.1 | Active | Active | 11.5 | Active | 67 | Active | Active | 18.3 | 23.4 | Active | 16.8 | 21.4 | 19.2 | Active | 20.6 | 22 | 0.93 | Active | Activity (MDA-MB-231 [21]): Active; IC50 (MDA-MB-361 [22]): 22.2 µM; IC50 (MDA-MB-361 [23]): 38.9 µM; Activity (MDA-MB-231 [24]): Active; IC50 at 72 h [25]: 20.4 µM |
| COc1ccc(-c2sc3cc(OC)ccc3c2C(=O)c2ccc(OCc3ccnc(-c4ccccn4)c3)cc2)cc1 | Active | 1.6 | Active | Active | 23.3 | Active | 46.4 | Active | Active | 15.4 | 2.6 | Active | 2.15 | 2.4 | 2.2 | Active | 29.3 | 1.5 | 1.01 | Active | selectivity ratio [26]: 12.6; Activity (MDA-MB-231 [21]): Active; IC50 (MDA-MB-361 [22]): 6.3 µM; IC50 (MDA-MB-361 [23]): > 100 µM; Activity (MDA-MB-231 [24]): Active; selectivity ratio [27]: 9.5; IC50 at 72 h [25]: 18.9 µM |

— ChEMBL document CHEMBL5532753, “Bipyraloxifene - a modified raloxifene vector against triple-negative breast cancer” (RSC Med Chem, 2024)
